Legend:
L1210 [1] = test: In vitro inhibitory effect on growth of L1210 leukemia cells; assay type: functional; conditions: Mus musculus, read-out: ID50 (the source's name)
Method in brief: (§1)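 Suspension cells in RPMI-1640 with 10% FBS and 20 mM Hepes were seeded at 1 × 10^5 cells/mL. Filter-sterilized compound was added in duplicate at log concentrations 1 × 10^-10 to 1 × 10^-4 M. After 48 h at 37 °C, cells were Coulter-counted. ID50 is 50% growth inhibition versus untreated controls, averaged over two to three determinations.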

P388 [2] = test: In vitro inhibitory effect on growth of P388 leukemia cells; assay type: functional; conditions: Mus musculus, read-out: ID50 (the source's name); method in brief: as §1
Vero = test: Maximum tolerated concentration against Vero cells.; assay type: functional, Chlorocebus sabaeus
Method in brief: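 Single uninfected confluent Vero monolayer wells were exposed alongside the antiviral wells, final 5 × 10^-6 to 5 × 10^-3 M, for 72 h at 37 °C, 5% CO2. Cytotoxicity was any microscopically visible change in morphology or monolayer density (lysis, rounding, detachment). MTC is the […].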

Human alphaherpesvirus 2 = test: In vitro antiviral activity against herpes simplex virus type 2 (HSV-2) in Vero cells.; assay type: functional; conditions: Human alphaherpesvirus 2, Vero; read-out: ED50 (the source's name)
Method in brief: (§2)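 Confluent Vero monolayers (4 × 10^4 cells/well, grown 24 h at 37 °C in EMEM with 10% newborn bovine serum) were infected with virus: HSV-2 at 100, measles at 100, para-3 at 60 TCID50/well. After 30 min adsorption at 37 °C, compound was added in seven 0.5-log steps, final 5 × 10^-6 to 5 × 10^-3 M (active ones 5 × 10^-7 to 5 × 10^-4 M), duplicate wells.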

Measles morbillivirus = test: In vitro antiviral activity against measles virus in Vero cells; assay type: functional; conditions: read-out: ED50 (the source's name); method in brief: as §2
Human respirovirus 3 = test: In vitro antiviral activity against parainfluenza type 3 virus in Vero cells.; assay type: functional; conditions: Human respirovirus 3, Vero; read-out: ED50 (the source's name); method in brief: as §2
Vaccinia virus = test: In vitro antiviral activity against vaccinia virus in Vero cells.; assay type: functional; conditions: Orthopoxvirus vaccinia, read-out: ED50 (the source's name)
B16 = test: In vitro inhibitory effect on growth of B16 melanoma cells; assay type: functional; conditions: Mus musculus, read-out: ID50 (the source's name)
Method in brief: (§3)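 Monolayers were seeded at 2.5 × 10^4 cells/well and grown 24 h at 37 °C, 5% CO2. Lewis lung cells were kept in RPMI-1640 with 5% fetal calf serum; B16 cells in MEM with 10% FCS, nonessential amino acids, 1 mM pyruvate and vitamins. Medium was replaced with compound at log concentrations 1 × 10^-10 to 1 × 10^-4 M. After 72 h, cells were PBS-washed, trypsinized and Coulter-counted. ID50 is 50% growth inhibition versus controls, averaged over two to three determinations.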

[3] = system: Lewis lung carcinoma cell line; test: In vitro inhibitory effect on growth of lewis lung carcinoma cells; assay type: functional; conditions: Mus musculus, read-out: ID50 (the source's name); method in brief: as §3
P388 [4] = test: In vitro inhibitory effect on growth of P388 leukemia cell; assay type: functional; conditions: Mus musculus, read-out: ID50 (the source's name); method in brief: as §1
[5] = In vitro inhibitory effect on growth of […] cells.; assay type: functional; conditions: Mus musculus; read-out: ID50 (the source's name); method in brief: as §3
[6] = system: Lewis lung carcinoma cell line; test: In vitro inhibitory effect on growth of lewis lung carcinoma cells.; assay type: functional; conditions: Mus musculus, read-out: ID50 (the source's name); method in brief: as §3
L1210 [7] = test: In vitro inhibitory effect on growth of L1210 leukemia cells.; assay type: functional; conditions: Mus musculus, read-out: ID50 (the source's name); method in brief: as §1
P388 [8] = test: In vitro inhibitory effect on growth of P388 leukemia cells.; assay type: functional; conditions: Mus musculus, read-out: ID50 (the source's name); method in brief: as §1

| Compound | IC50 (L1210 [1]) | IC50 (P388 [2]) | MTC (Vero) | EC50 (Human alphaherpesvirus 2) | EC50 (Measles morbillivirus) | EC50 (Human respirovirus 3) | EC50 (Vaccinia virus) | IC50 (B16) | IC50 [3] | IC50 (P388 [4]) | IC50 [5] | IC50 [6] | IC50 (L1210 [7]) | IC50 (P388 [8]) |
| --- | --- | --- | --- | --- | --- | --- | --- | --- | --- | --- | --- | --- | --- | --- |
| NC(=O)c1[nH]nc([C@@H]2O[C@H](COP(=O)([O-])[O-])[C@@H](O)[C@H]2O)c1OCc1ccccc1.[Na+].[Na+] | 130 µM | 94 µM | >5 mM | > 5000 µM | > 5000 µM | > 5000 µM | > 5000 µM | – | – | – | – | – | – | – |
| NC(=O)c1[nH]nc(C2O[C@H](COP(=O)(O)O)[C@H](O)[C@@H]2O)c1O (some centres not stated) | 0.0027 µM | 0.001 µM | >5 mM | 23 µM | 20 µM | 6.3 µM | 4 µM | 0.24 µM | 0.005 µM | – | – | – | – | – |
| N=C(N)C1NN=C([C@@H]2O[C@H](CO)[C@@H](O)[C@H]2O)C1=O (some centres not stated) | 79 µM | > 100 µM | >5 mM | 3100 µM | 5000 µM | – | > 5000 µM | > 100 µM | 89 µM | – | – | – | – | – |
| NC(=O)c1[nH]nc(C2OC3COP(=O)(O)O[C@@H]3[C@@H]2O)c1O (some centres not stated) | 2.5 µM | 4.4 µM | >5 mM | 130 µM | > 5000 µM | 500 µM | 250 µM | 6.3 µM | 1.7 µM | – | – | – | – | – |
| NC(=O)c1[nH]nc([C@@H]2O[C@H](CO)[C@@H](O)[C@H]2O)c1OCc1ccccc1 | 75 µM | 62 µM | >5 mM | > 5000 µM | 1300 µM | > 5000 µM | > 5000 µM | – | – | – | – | – | – | – |
| NC(=O)c1ncn([C@@H]2O[C@H](CO)[C@@H](O)[C@H]2O)n1 [RIBAVIRIN] | – | – | >5 mM | 190 µM | 99 µM | 160 µM | 90 µM | – | – | – | – | – | – | – |
| CCOP(=O)(O)OC[C@H]1O[C@@H](C2=NNC(C(N)=O)C2=O)[C@H](O)[C@@H]1O (some centres not stated) | 0.0039 µM | 0.0032 µM | >5 mM | 590 µM | 97 µM | 80 µM | 26 µM | 0.23 µM | 0.0007 µM | – | – | – | – | – |
| COP(=O)(OC)OC[C@H]1O[C@@H](C2=NNC(C(N)=O)C2=O)[C@H](O)[C@@H]1O (some centres not stated) | 0.0058 µM | 0.012 µM | >5 mM | > 5000 µM | 1400 µM | 1000 µM | 280 µM | 2.3 µM | 0.01 µM | – | – | – | – | – |
| COc1c([C@@H]2O[C@H](CO)[C@@H](O)[C@H]2O)nn(C)c1C(N)=O | > 100 µM | – | 5 mM | 3200 µM | > 5000 µM | > 5000 µM | 5000 µM | – | – | > 100 µM | – | – | – | – |
| NC(=O)C1NN=C([C@@H]2O[C@H](CO)[C@@H](O)[C@H]2O)C1=O (some centres not stated) | 0.0032 µM | 0.0033 µM | 1.6 mM | 20 µM | 9.6 µM | 3 µM | 2.8 µM | 0.063 µM | 0.0018 µM | – | – | – | – | – |
| NC(=O)c1[nH]nc(C2O[C@@H](COP(=O)(O)OP(=O)(O)OC[C@H]3OC(n4cnc5c(N)ncnc54)[C@H](O)[C@@H]3O)[C@H](O)[C@@H]2O)c1O (some centres not stated) | – | – | 5 mM | 10 µM | 16 µM | 5 µM | 9 µM | – | – | – | 0.6 µM | 0.0048 µM | 0.004 µM | 0.0088 µM |
| N#CC1NN=C([C@@H]2O[C@H](CO)[C@@H](O)[C@H]2O)C1=O (some centres not stated) | 13 µM | 45 µM | >5 mM | > 5000 µM | 5000 µM | > 5000 µM | 5000 µM | 72 µM | 28 µM | – | – | – | – | – |
| NC(=S)c1[nH]nc([C@@H]2O[C@H](CO)[C@@H](O)[C@H]2O)c1OCc1ccccc1 | > 100 µM | > 100 µM | >5 mM | 2800 µM | 500 µM | > 5000 µM | 2100 µM | > 100 µM | > 100 µM | – | – | – | – | – |
| CN1N=C([C@@H]2O[C@H](CO)[C@@H](O)[C@H]2O)C(=O)C1C(N)=O (some centres not stated) | 15 µM | 17 µM | >5 mM | > 5000 µM | > 5000 µM | > 5000 µM | 1600 µM | – | – | – | – | – | – | – |
| N/C(=N/O)c1[nH]nc([C@@H]2O[C@H](CO)[C@@H](O)[C@H]2O)c1OCc1ccccc1 | > 100 µM | > 100 µM | >5 mM | > 5000 µM | > 5000 µM | > 5000 µM | > 5000 µM | – | – | – | – | – | – | – |
| COc1c([C@@H]2O[C@H](CO)[C@@H](O)[C@H]2O)n[nH]c1C(N)=O | 29 µM | 40 µM | >5 mM | > 5000 µM | > 5000 µM | > 5000 µM | 2800 µM | – | – | – | – | – | – | – |

Reference: ChEMBL document CHEMBL1123400, “Synthesis and biological activity of certain nucleoside and nucleotide derivatives of pyrazofurin” (1986)
